Series [1] deals with HUVEC. Briefly: Vascular disrupting activity in HUVEC assessed as change in cell morphology with detachment form substrate after 1 hr by crystal violet staining-based inverted light microscopy. The series is classed as functional, Homo sapiens. Summed up:
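HUVEC treated for 1 h with compound; morphology (cell retraction, rounding, detachment from substrate) examined by light microscopy.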

The test system of series [2] is HUVEC. As to the kind of experiment: Cytotoxicity against HUVEC after 1 hr by crystal violet staining. Format: functional, cell-based, Homo sapiens.
For series [3], the system named is HUVEC. Briefly: Cytotoxicity against HUVEC after 72 hrs by crystal violet staining. Format: functional, cell-based, Homo sapiens.
Series [4] is described as follows: Dissociation constant, pKa of the compound. The series is classed as physicochemical.
For series [5], the system named is HCT-15. Briefly: Growth inhibition of human HCT15 cells after 3 days by crystal violet staining. Conditions: HCT-15, 72 h. The series is classed as functional.
The subject of series [6] is NCI-H460. Briefly: Growth inhibition of human NCI-H460 cells after 3 days by crystal violet staining. Format: functional. Conditions: NCI-H460, 72 h.
Series [7] is described as follows: Growth inhibition of human NCI60 cells after 3 days by crystal violet staining. Format: functional. Conditions: NCI60, 72 h.
For series [8], the system named is HUVEC. Briefly: Vascular disrupting activity in HUVEC assessed as disorganization of microtubule at 0.1 uM after 1 hr by FITC-onjugated DAPI staining-based immunofluorescence assay. Conditions: Homo sapiens. The series is classed as functional, cell-based. The essentials: (§1)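 HUVEC exposed to vehicle or compound (0.1-1 μM range) for 1 h, then tubulin cytoskeleton examined by immunofluorescence for microtubule disorganization and blebbing of rounded cells.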

Series [9] concerns HUVEC. Briefly: Vascular disrupting activity in HUVEC assessed as appearance of blebbing morphology of rounded cells at 0.1 uM after 1 hr by FITC-onjugated DAPI staining-based immunofluorescence assay. Format: functional, cell-based. Conditions: Homo sapiens. Summed up: as §1
Series [10] has as its system HUVEC. As to the kind of experiment: Vascular disrupting activity in HUVEC assessed as disorganization of microtubule after 1 hr by FITC-onjugated DAPI staining-based immunofluorescence assay. Conditions: Homo sapiens. The series is classed as functional, cell-based. The essentials: as §1
Series [11] has as its system HUVEC. Briefly: Vascular disrupting activity in HUVEC assessed as appearance of blebbing morphology of rounded cells after 1 hr by FITC-onjugated DAPI staining-based immunofluorescence assay. The series is classed as functional, cell-based. Conditions: Homo sapiens. The essentials: as §1
The test system of series [12] is HUVEC. Briefly: Vascular disrupting activity in HUVEC assessed as disruption of capillary-like structure formation on permissive matrix at 0.1 uM after 1 hr by microscopy. The series is classed as functional, cell-based. Conditions: Homo sapiens. The essentials: (§2)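 HUVEC seeded on 3D Matrigel form capillary-like cord networks by 24 h; compound then added to formed cords and images taken 1 h later to assess cord disruption and shortening.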

Series [13] has as its system HUVEC. Briefly: Vascular disrupting activity in HUVEC assessed as disruption of capillary-like structure formation on permissive matrix at 1 uM after 1 hr by microscopy. Format: functional, cell-based. Conditions: Homo sapiens. The essentials: as §2
In series [14] the test system is Mus musculus. As to the kind of experiment: Vascular disrupting activity in C57BL/6N mouse assessed as rapid decrease in FGF2-induced vessel formation on permissive matrix at 20 m/kg, ip after 1 hr by FTC-conjugated staining based confocal microscopy. Format: functional, organism-based. The essentials: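 Matrigel plug containing FGF-2 implanted in mice, vessels allowed to form over 7 days (plug without FGF-2 as negative control). Single ip dose given, then functional perfused vessels visualized 1 h later with FITC-isolectin B4 by confocal microscopy; at least three images per sample, n = 5.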

Series [15] has as its system MDA-MB-435. Briefly: Induction of necrosis in central region of human MDA-MB-435 cells exenografted in NCr nu/nu mouse at 20 mg/kg, ip administered as single dose measured after 24 hrs by haematoxylin/eosin staining-based histopathological analysis. The series is classed as functional, organism-based. Also noted: dose 20 mg/kg. For orientation: In xenograft studies the graft and the host belong to different species.

Series [16] has as its system MDA-MB-435. Briefly: Induction of necrosis in central region of human MDA-MB-435 cells exenografted in NCr nu/nu mouse at 80 mg/kg, ip administered as single dose measured after 24 hrs by haematoxylin/eosin staining-based histopathological analysis. Also noted: dose 80 mg/kg. The series is classed as functional, organism-based.

Structures are written as SMILES. The source made the active and inactive calls. The rule behind the calls is not given here.

What is called IC50 is the concentration needed to halve the response being measured. In general, pKa refers to the negative logarithm of the acid dissociation constant. Read a low pKa as a stronger acid or weaker base. As for `COc1ccc(-c2cncn2-c2cc(OC)c(OC)c(OC)c2)cc1` [listing 1 of 2 here], the results for the IC50 in series [1] (huvec), in series [2] (huvec) and in series [3] (huvec) were 950 nM, 20000 nM and 540 nM, respectively. In addition, the pKa in series [4] worked out at 6.82.
For orientation: GI50 means the concentration at which growth is held to half of that of the control. Read a high GI50 as less potent growth inhibition. As for `COc1cc(-n2ccnc2-c2ccc(N(C)C)cc2)cc(OC)c1OC`, the GI50 in series [5] stood at 80 nM; in [6], 270 nM.
Consider `COc1ccc(-c2cncn2-c2cc(OC)c(OC)c(OC)c2)cc1F`, for which the IC50 in series [1] (Homo sapiens, HUVEC, 1 h) turned out to be 17300 nM; in series [2] (Homo sapiens, HUVEC, 1 h), 17000 nM; in series [3] (Homo sapiens, HUVEC, 72 h) it was 450 nM. Besides, the GI50 in series [5] is < 10 nM; in series [6], < 10 nM; in series [7], 39.8 nM.
With `COc1ccc(-c2nccn2-c2cc(OC)c(OC)c(OC)c2)cc1`, the GI50 in series [5] is 1150 nM; in series [6], 1580 nM; in series [7], 4570 nM.
On to `COc1ccc(-c2cncn2-c2cc(OC)c(OC)c(OC)c2)cc1` [listing 2 of 2 here], for which the IC50 in series [1] (huvec) is 6530 nM; in [2] (Homo sapiens, HUVEC, 1 h) it was 36100 nM; in series [3] (Homo sapiens, HUVEC, 72 h), 600 nM. The GI50 in series [5] is 170 nM; in [6], 363 nM; in [7], 257 nM.
Take `COc1cc(-n2cncc2-c2ccc3ccccc3c2)cc(OC)c1OC` [listing 1 of 3 here]: the IC50 was 40 nM in [1] (huvec), 2100 nM in [2] (huvec) and 110 nM in [3] (huvec). In [4], this compound came in with a pKa of 5.58.
As for `COc1ccc(/C=C\c2cc(OC)c(OC)c(OC)c2)cc1O` [COMBRETASTATIN A4], the IC50 was determined as 10 nM in [1] (Homo sapiens, HUVEC, 1 h); 400 nM in series [2] (Homo sapiens, HUVEC, 1 h); 5 nM in series [3] (Homo sapiens, HUVEC, 72 h). Also, the concentration for 50% growth inhibition (GI50) in series [5] is < 10 nM; in series [6], < 10 nM; in series [7], 100 nM. For the same compound, the result in series [8] and in [9] was Active.
For the compound `COc1cc(-n2cncc2-c2ccc3ccccc3c2)cc(OC)c1OC` [listing 2 of 3 here], the Activity entry in series [10] and in series [11] was “Dose-dependent effect” in each case. Further, the result in series [12], in [13], in series [14], in series [15] and in series [16] was Active.
As for `COc1cc(-n2cncc2-c2ccc3ccccc3c2)cc(OC)c1OC` [listing 3 of 3 here], the IC50 in series [1] (huvec) worked out at 41500 nM; in series [2] (huvec), 28300 nM; in series [3] (huvec), 540 nM. For the same compound, the GI50 in series [5] was 17 nM; in series [6] it was 18 nM; in series [7], 72.4 nM.
Turning to `COc1cc(-n2cncc2-c2ccc(N(C)C)cc2)cc(OC)c1OC`, the GI50 in [5] worked out at 36 nM; in [6] it was 79 nM.
For the compound `COc1cc(-n2ccnc2-c2ccc3ccccc3c2)cc(OC)c1OC`, the GI50 in [5] was 51 nM; in [6], 37 nM; in [7] it was 151 nM.

(Values after ChEMBL document CHEMBL1154738, “Vascular disrupting activity of tubulin-binding 1,5-diaryl-1H-imidazoles” (J Med Chem, 2009).)
